Measurements taken from ChEMBL document CHEMBL3856239, “Synthesis and Antiobesity Properties of 6-(4-Chlorophenyl)-3-(4-((3,3-difluoro-1-hydroxycyclobutyl)methoxy)-3-methoxyphenyl)thieno[3,2-d]pyrimidin-4(3H)-one (BMS-814580): A Highly Efficacious Melanin Concentrating Hormone Receptor 1 (MCHR1) Inhibitor” (J Med Chem, 2016).

What was measured:
hERG (KCNH2) = hERG (KCNH2) (Homo sapiens, UniProt Q12809); assay: Inhibition of human ERG at 10 uM
How it was run: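 In vitro ion-channel inhibition measured at 10 µM against hERG, Na (4 Hz) and L-type Ca channels; read-out is percent inhibition.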

[1] = Protein binding in Sprague-Dawley rat plasma at 10 mg/kg, po qd for 4 days; type: ADME, organism-based; details: read-out: PPB
Homo sapiens = species on record: Homo sapiens; assay: Inhibition of human PDE4 using [3H]cAMP at 10 uM
[2] = Binding affinity to cynomolgus monkey MCHR1; parameters: species or system Macaca fascicularis
Cytochrome P450 2C9 = Cytochrome P450 2C9 (Homo sapiens, UniProt P11712); assay: Inhibition of CYP2C9 (unknown origin); type: ADME
Chain of Cytochrome P450 2C9 (P11712 whole entry): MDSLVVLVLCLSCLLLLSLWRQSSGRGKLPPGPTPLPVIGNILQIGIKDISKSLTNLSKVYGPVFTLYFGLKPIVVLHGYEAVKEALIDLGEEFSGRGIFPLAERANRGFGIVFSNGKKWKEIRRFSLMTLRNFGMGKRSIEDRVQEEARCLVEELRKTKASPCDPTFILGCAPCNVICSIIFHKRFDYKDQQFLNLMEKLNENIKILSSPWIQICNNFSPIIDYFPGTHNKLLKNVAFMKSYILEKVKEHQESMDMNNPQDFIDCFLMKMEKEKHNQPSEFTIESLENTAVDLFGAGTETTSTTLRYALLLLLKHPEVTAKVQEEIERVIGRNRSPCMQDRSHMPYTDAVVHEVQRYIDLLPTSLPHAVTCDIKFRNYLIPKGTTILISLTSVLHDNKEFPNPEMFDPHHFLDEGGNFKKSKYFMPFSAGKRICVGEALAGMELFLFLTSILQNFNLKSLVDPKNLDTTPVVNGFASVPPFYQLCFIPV
How it was run: (§1)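 CYP1A2, 2C8, 2C9, 2C19, 2D6 and 3A4 tested for inhibition, with 40 µM as the top tested limit.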

[3] = Protein binding in rat plasma assessed as unbound fraction; type: ADME, cell-free
How it was run: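 Plasma protein binding reported as % free drug in rat, DIO rat, dog, cynomolgus monkey, rabbit and human plasma.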

[4] = Clearance in cynomolgus monkey at 1 mg/kg, iv; type: ADME, organism-based, Macaca fascicularis; details: in vivo
How it was run: (§2)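 Rats, dogs and cynomolgus monkeys, n = 3: parent 1 mg/kg i.v. in PEG400:DMAC:water (70:5:25), or phosphate prodrug 10 mg/kg oral in Methocel:Tween80:water (0.5:0.1:99.4); plasma parent compound, Cmax, Tmax, AUC0-∞, half-life, clearance, Vss and bioavailability derived.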

[5] = AUC in cynomolgus monkey at 1 mg/kg, iv; type: ADME, organism-based, Macaca fascicularis; details: in vivo; how it was run: as §2
[6] = Clearance rat at 1 mg/kg, iv; type: ADME, organism-based; details: in vivo; how it was run: as §2
Cytochrome P450 1A2 = molecular target: T1, Cytochrome P450 1A2 (Homo sapiens, UniProt P05177); assay: Inhibition of CYP1A2 (unknown origin); type: ADME; how it was run: as §1
T1 sequence (P05177 whole entry): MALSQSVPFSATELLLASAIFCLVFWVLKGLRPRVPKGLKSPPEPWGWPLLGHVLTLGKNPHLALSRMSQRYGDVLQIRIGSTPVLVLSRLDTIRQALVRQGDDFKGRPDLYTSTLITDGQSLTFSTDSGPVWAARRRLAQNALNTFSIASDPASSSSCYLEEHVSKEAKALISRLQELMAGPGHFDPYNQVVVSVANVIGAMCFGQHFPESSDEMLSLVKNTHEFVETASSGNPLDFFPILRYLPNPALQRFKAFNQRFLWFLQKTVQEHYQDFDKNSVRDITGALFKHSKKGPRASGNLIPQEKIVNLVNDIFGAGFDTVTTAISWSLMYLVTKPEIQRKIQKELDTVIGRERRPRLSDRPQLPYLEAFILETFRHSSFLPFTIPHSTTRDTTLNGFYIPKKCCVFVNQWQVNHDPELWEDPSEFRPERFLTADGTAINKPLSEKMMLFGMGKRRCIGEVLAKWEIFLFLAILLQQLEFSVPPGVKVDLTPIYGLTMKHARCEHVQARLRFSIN

Chain of hERG (KCNH2) (Q12809 whole entry): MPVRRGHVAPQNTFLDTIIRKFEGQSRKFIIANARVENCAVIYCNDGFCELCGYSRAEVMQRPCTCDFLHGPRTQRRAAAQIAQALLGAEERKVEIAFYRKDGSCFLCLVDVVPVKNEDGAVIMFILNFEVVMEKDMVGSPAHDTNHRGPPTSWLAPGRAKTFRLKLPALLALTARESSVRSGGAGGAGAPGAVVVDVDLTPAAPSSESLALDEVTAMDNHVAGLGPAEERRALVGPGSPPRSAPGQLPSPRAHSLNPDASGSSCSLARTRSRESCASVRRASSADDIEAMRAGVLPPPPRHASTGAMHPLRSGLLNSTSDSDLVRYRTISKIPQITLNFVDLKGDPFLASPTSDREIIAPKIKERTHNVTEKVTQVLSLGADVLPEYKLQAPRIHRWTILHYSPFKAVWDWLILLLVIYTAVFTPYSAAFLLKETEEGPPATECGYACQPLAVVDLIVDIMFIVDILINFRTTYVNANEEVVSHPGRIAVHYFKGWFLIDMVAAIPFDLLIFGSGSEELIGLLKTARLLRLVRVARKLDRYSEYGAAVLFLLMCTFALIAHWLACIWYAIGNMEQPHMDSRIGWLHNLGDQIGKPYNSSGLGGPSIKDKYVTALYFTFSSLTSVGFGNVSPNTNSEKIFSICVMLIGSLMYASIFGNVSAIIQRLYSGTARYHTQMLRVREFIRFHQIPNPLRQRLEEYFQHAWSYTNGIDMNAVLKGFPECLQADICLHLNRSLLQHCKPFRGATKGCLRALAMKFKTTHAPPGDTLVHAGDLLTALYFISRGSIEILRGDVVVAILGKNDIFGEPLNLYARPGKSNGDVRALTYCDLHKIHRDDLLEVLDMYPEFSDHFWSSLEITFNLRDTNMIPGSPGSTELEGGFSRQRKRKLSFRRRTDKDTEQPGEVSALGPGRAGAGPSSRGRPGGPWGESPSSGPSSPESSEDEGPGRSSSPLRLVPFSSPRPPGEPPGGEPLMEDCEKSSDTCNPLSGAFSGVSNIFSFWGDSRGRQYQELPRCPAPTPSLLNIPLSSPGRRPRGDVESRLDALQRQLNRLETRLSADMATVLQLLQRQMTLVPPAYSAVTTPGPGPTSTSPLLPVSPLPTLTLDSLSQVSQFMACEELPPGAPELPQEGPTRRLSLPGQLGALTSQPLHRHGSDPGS

- fraction unbound at 96 h [1]: < 0.02
- inhibition (Homo sapiens): 68%
- Ki [2]: 4.9 nM
- INH (Cytochrome P450 2C9): > 40 µM
- Fu [3]: 0.2%
- clearance [4]: 1.7 mL/min/kg
- AUC [5]: 22.1 µM·h
- clearance [6]: 0.9 mL/min/kg
- INH (Cytochrome P450 1A2): > 40 µM
Compound: COc1cc(-n2cnc3cc(-c4ccc(Cl)cc4)sc3c2=O)ccc1OCC1(O)CC(F)(F)C1
- inhibition at 10 µM (hERG (KCNH2)): 43%
